Measurements as given in ChEMBL document CHEMBL4699659, “Discovery of 4-amino-1H-pyrazolo[3,4-d]pyrimidin derivatives as novel discoidin domain receptor 1 (DDR1) inhibitors” (Bioorg Med Chem, 2021).
pIC50: −log10 of the molar value.

Legend:
HCT-116 [1] = test: Antiproliferative activity against human HCT-116 cells overexpressing DDR1 assessed as inhibition of cell proliferation at 10 uM measured after 72 hrs by MTT assay relative to control; assay type: functional
Procedure, shortened: (§1)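 Adherent cells seeded at 3000–4000 per well, then given compound at 10 μM in 100 μL medium on day two. After 72 h, MTT added for a further 4–5 h and absorbance read at 570 nm. Percent growth inhibition taken from sample absorbance as a ratio to untreated control.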

HCT-116 [2] = test: Antiproliferative activity against human HCT-116 cells overexpressing DDR1 assessed as inhibition of cell proliferation measured after 72 hrs by MTT assay; assay type: functional, cell-based; details: HCT-116, 72 h
Procedure, shortened: (§2)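 Adherent cells seeded at 3000–4000 per well and dosed the next day with a dilution series in 100 μL medium. Exposure 72 h, then MTT incubation 4–5 h and absorbance read at 570 nm. Inhibition expressed as sample/control absorbance ratio; IC50 determined only for compounds giving […] inhibition at 10 μM.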

MDA-MB-231 [3] = test: Antiproliferative activity against human MDA-MB-231 cells overexpressing DDR1 assessed as inhibition of cell proliferation at 10 uM measured after 72 hrs by MTT assay relative to control; assay type: functional; procedure, shortened: as §1
MDA-MB-231 [4] = test: Antiproliferative activity against human MDA-MB-231 cells overexpressing DDR1 assessed as inhibition of cell proliferation measured after 72 hrs by MTT assay; assay type: functional, cell-based; details: MDA-MB-231, 72 h; procedure, shortened: as §2
[5] = target: Epithelial discoidin domain-containing receptor 1 (Homo sapiens, UniProt Q08345); test: Inhibition of DDR1 (unknown origin) using fluorescein-poly GAT as substrate measured after 1 hr by LANCE ULTRA kinase assay
Chain of Epithelial discoidin domain-containing receptor 1 (Q08345 whole entry, the tested form may be a part): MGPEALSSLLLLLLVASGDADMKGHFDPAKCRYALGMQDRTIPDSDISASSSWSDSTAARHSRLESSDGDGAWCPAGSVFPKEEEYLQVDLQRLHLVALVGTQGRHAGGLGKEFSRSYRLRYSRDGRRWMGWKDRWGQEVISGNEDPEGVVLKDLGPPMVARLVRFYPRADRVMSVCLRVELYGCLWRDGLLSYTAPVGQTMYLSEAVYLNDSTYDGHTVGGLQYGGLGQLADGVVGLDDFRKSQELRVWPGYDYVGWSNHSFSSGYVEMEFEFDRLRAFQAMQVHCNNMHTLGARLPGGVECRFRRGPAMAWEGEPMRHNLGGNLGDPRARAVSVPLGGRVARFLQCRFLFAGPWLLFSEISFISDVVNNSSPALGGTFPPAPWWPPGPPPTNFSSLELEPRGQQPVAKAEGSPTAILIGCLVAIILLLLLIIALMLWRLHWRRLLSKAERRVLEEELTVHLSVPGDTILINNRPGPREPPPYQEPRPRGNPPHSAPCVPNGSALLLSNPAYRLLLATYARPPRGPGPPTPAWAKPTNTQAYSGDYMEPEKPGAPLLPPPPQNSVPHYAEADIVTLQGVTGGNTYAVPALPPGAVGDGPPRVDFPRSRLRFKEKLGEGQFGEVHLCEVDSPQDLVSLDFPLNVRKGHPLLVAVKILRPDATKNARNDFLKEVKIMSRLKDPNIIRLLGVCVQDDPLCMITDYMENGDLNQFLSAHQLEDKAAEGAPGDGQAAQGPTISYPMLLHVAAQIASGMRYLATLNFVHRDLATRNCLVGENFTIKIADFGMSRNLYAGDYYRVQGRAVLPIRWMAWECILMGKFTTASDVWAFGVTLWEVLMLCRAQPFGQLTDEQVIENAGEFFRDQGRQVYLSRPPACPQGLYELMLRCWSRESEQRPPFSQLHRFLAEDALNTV

| Structure (SMILES) | pIC50 (HCT-116 [2]) | pIC50 (MDA-MB-231 [4]) | pIC50 [5] | inhibition at 10 µM (HCT-116 [1]) [%] | inhibition at 10 µM (MDA-MB-231 [3]) [%] |
| --- | --- | --- | --- | --- | --- |
| Cc1ccc(NC(=O)c2ccc(CN3CCOCC3)c(Cl)c2)cc1Oc1ccc(-c2n[nH]c3ncnc(N)c23)cc1 | – | – | 5.66 | 58.3 | 96.5 |
| Cc1ccc(NC(=O)c2ccc(CN3CCN(C)CC3)c(F)c2)cc1Oc1ccc(-c2n[nH]c3ncnc(N)c23)cc1 | – | – | – | 73.2 | 92.1 |
| Cc1ccc(NC(=O)c2ccc(CN3CCOCC3)c(Br)c2)cc1Oc1ccc(-c2n[nH]c3ncnc(N)c23)cc1 | < 5.00 | – | 5.61 | 35 | 81.3 |
| Cc1ccc(NC(=O)c2ccc(CN3CCC(C)CC3)c(C(F)(F)F)c2)cc1Oc1ccc(-c2n[nH]c3ncnc(N)c23)cc1 | – | < 5.00 | 5.55 | 73.7 | 42.1 |
| Cc1ccc(NC(=O)c2ccc(CN3CCCC3)c(C(F)(F)F)c2)cc1Oc1ccc(-c2n[nH]c3ncnc(N)c23)cc1 | < 5.00 | – | 5.92 | 34.9 | 98.5 |
| Cc1ccc(NC(=O)c2ccc(CN3CCN(C)CC3)cc2)cc1Oc1ccc(-c2n[nH]c3ncnc(N)c23)cc1 | < 5.00 | – | 5.57 | 26.7 | 94.5 |
| Cc1ccc(NC(=O)c2ccc(CN3CCCCC3)c(C(F)(F)F)c2)cc1Oc1ccc(-c2n[nH]c3ncnc(N)c23)cc1 | < 5.00 | < 5.00 | 6.01 | 36.9 | 29.6 |
| CCN1CCN(Cc2ccc(C(=O)Nc3ccc(C)c(Oc4ccc(-c5n[nH]c6ncnc(N)c56)cc4)c3)cc2)CC1 | < 5.00 | – | – | 33.6 | 88.7 |
| Cc1ccc(C(=O)Nc2ccc(CN3CCN(C)CC3)c(C(F)(F)F)c2)cc1C#Cc1cnc2ccnn2c1 | – | – | 8.30 | – | – |
| Cc1ccc(NC(=O)c2ccc(CN3CCOCC3)c(C(F)(F)F)c2)cc1Oc1ccc(-c2n[nH]c3ncnc(N)c23)cc1 | < 5.00 | – | 6.38 | 20.5 | 71.3 |
| Cc1ccc(NC(=O)c2ccc(CN3CCOCC3)c(F)c2)cc1Oc1ccc(-c2n[nH]c3ncnc(N)c23)cc1 | < 5.00 | – | 4.61 | 11.1 | 93.1 |

Second part, led by results:

| pIC50 (HCT-116 [2]) | pIC50 (MDA-MB-231 [4]) | pIC50 [5] | Structure (SMILES) | inhibition at 10 µM (HCT-116 [1]) [%] | inhibition at 10 µM (MDA-MB-231 [3]) [%] |
| --- | --- | --- | --- | --- | --- |
| 5.24 | 5.14 | – | Cc1cn(-c2cc(NC(=O)c3ccc(C)c(Nc4nccc(-c5cccnc5)n4)c3)cc(C(F)(F)F)c2)cn1 [NILOTINIB] | 88.1 | 93.6 |
| 5.40 | 5.47 | 7.36 | Cc1ccc(NC(=O)c2ccc(CN3CCN(C)CC3)c(C(F)(F)F)c2)cc1Oc1ccc(-c2n[nH]c3ncnc(N)c23)cc1 | 100 | 97.9 |
| 5.54 | 5.42 | – | Cc1ccc(NC(=O)c2ccc(CN3CCN(C)CC3)c(Cl)c2)cc1Oc1ccc(-c2n[nH]c3ncnc(N)c23)cc1 | 99.9 | 99.2 |
| 5.31 | 5.45 | – | Cc1ccc(NC(=O)c2ccc(CN3CCOCC3)cc2)cc1Oc1ccc(-c2n[nH]c3ncnc(N)c23)cc1 | 97.2 | 99 |
| 5.26 | 5.41 | 7.15 | CCN1CCN(Cc2ccc(C(=O)Nc3ccc(C)c(Oc4ccc(-c5n[nH]c6ncnc(N)c56)cc4)c3)cc2C(F)(F)F)CC1 | 99.7 | 99.3 |
| 5.52 | – | – | Cc1ccc(NC(=O)c2ccc(CN3CCCC3)cc2)cc1Oc1ccc(-c2n[nH]c3ncnc(N)c23)cc1 | 100 | 98.8 |
| 5.86 | 5.56 | – | Cc1ccc(NC(=O)c2ccc(CN3CCC(C)CC3)cc2)cc1Oc1ccc(-c2n[nH]c3ncnc(N)c23)cc1 | 99.9 | 97.4 |
| 5.35 | – | 5.92 | Cc1ccc(NC(=O)c2cccc(CN3CCN(C)CC3)c2)cc1Oc1ccc(-c2n[nH]c3ncnc(N)c23)cc1 | 99.8 | 99.3 |
| 5.70 | 5.57 | – | Cc1ccc(NC(=O)c2ccc(CN3CCCCC3)cc2)cc1Oc1ccc(-c2n[nH]c3ncnc(N)c23)cc1 | 99.6 | 98.7 |
| 5.18 | – | – | Cc1ccc(NC(=O)c2ccc(CN3CCN(C)CC3)c(Br)c2)cc1Oc1ccc(-c2n[nH]c3ncnc(N)c23)cc1 | 99.5 | 100 |
| 5.35 | 5.49 | 6.88 | Cc1ccc(NC(=O)c2ccc(CN3CCN(C)CC3)c(I)c2)cc1Oc1ccc(-c2n[nH]c3ncnc(N)c23)cc1 | 99.7 | 98.9 |
| 5.22 | 5.37 | 7.36 | CN1CCN(Cc2ccc(C(=O)Nc3cccc(Oc4ccc(-c5n[nH]c6ncnc(N)c56)cc4)c3)cc2C(F)(F)F)CC1 | 99.8 | 98.2 |
